Results: the RNAGym collection of RNA variant scans (doi:10.1126/science.aae0568)
Fewer inactive variants are shown than the library holds.

B1: tRNA (parent)
chain: GUUCCGUUGGCGUAAUGGUAACGCGUCUCCCUCCUAAGGAGAAGACUGCGGGUUCGAGUCCCGUACGGAACG

Variants of: B1
Assay: yeast fitness relative to wild type (ratio to wild type); higher = fitter; tRNA-Arg(CCU), competitive growth, 37 C, YPD
Method in brief: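 Start and end populations of a pooled competition were compared by 100-nucleotide paired-end sequencing of gene amplicons. The Saccharomyces cerevisiae strains carried tRNA-Arg(CCU) gene variants at the native genomic locus, synthesised with a 3% per-site mutation rate at 69 sites, and competed in YPD at 37°C for 24 hours in six parallel replicates. Darwinian fitness relative to wild type was based on the change in genotype frequencies. Genotypes required ≥ 100 starting reads, and estimates < 0.5 were set to 0.5.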

Variant | yeast fitness
U2C C33U A42C U64C A70G | ≤ 0.5
U2G C11G G12C C49U | ≤ 0.5
U2C G10A U54A C62U C66A | ≤ 0.5
U2C C31G U35A | ≤ 0.5
U2C C31G G58C G67C | 0.53
U2C C29U G56A | 0.625
U2C C24A C33A C46U | ≤ 0.5
U2C U3A A40C | ≤ 0.5
U2C C24G C46U | ≤ 0.5
U2G C11U C30U C55A A65C | ≤ 0.5
U2G A20U | 0.757
U2C C4U A37C G48A C60G A65U | ≤ 0.5
U2C C11G C22G | ≤ 0.5
U2C G12A U19C A21U G58C | 0.603
U2G A36G G51A | ≤ 0.5
U2C U26C C61G G63A A69U | 0.56
U2C A43G A57C A65U | ≤ 0.5
U2C U13C | 0.991
U2C U16A A40G G48A | ≤ 0.5
U2C A65G G68A A69C | 0.563
U2G C11G A20U C24G C55A C61U | ≤ 0.5
U2G A57C G68U | ≤ 0.5
U2C C29G | 0.626
U2C C29A | 0.659

Variant | yeast fitness
U2C C29U | 0.81
U2C C22U A69C | 0.511
U2C C24A C49A | ≤ 0.5
U2C C11A G41C C61A | ≤ 0.5
U2G A20G C33U G39A A65G | ≤ 0.5
U2G A70U | 0.917
U2G A70G | 1.07
U2C U7A C24A A37G A42U G48C U54A | ≤ 0.5
U2C C11U G12A A15G | ≤ 0.5
U2C G18A G25A | 0.599
U2C C24U C29U C30A | 0.59
U2G A20G C46A | 0.618
U2C G23C C55G A69U | ≤ 0.5
U2C C4A C34A A43G G52C C60G A65G | ≤ 0.5
U2C C11A G12A U35G U59A | ≤ 0.5
U2C U16C C22A U35A A45C | ≤ 0.5
U2C C30A U47C A65C C66G | ≤ 0.5
U2C U3C C22U C34U | ≤ 0.5
U2C G23A G38A G56C C61U G67A | ≤ 0.5
U2G | 0.994
U2C C55A | 0.7
U2G A15U | 0.75
U2G A15G | 0.812
U2C U19A U26A C29A C46G U54A | ≤ 0.5

Variant | yeast fitness
U2G A20U G25C C49G | ≤ 0.5
U2C U28A | 0.563
U2C U28C | 0.912
U2C G58A G68C | 0.645
U2C A57U G67C | 0.562
U2C G6C G25A A36C | ≤ 0.5
U2C C29A G44C C46G C62A | ≤ 0.5
U2C G18C A21G | 0.569
U2G C11G G38C G44A | ≤ 0.5
U2C G10C C11U C34A A37C C60A G67C | 0.7
U2C G18C G23C C33U G39A A43U C62A G63C | 0.851
U2G A21G A57C G63A | ≤ 0.5
U2C A43U G44C | ≤ 0.5
U2C G25A A42U A65C G67U | 0.578
U2C C31A G38C G50A | 0.604
U2C U3C C34U | 0.571
U2C U3G G18A A65U | ≤ 0.5
U2C U28C A37U U53A | 0.547
U2C C29U G38C A43U U53G | ≤ 0.5
U2C A70G | 0.945
U2C U13G C22U C60G A65G | ≤ 0.5
U2C C46G G63A A70U | ≤ 0.5
U2G C4A U16C C61G | 0.571
U2C U47C G67C | 0.719

Variant | yeast fitness
U2C C34G U59A | ≤ 0.5
U2C C11U U59A | 0.586
U2C A43G | 0.887
U2C G39U | 0.819
U2G A37C U54C | ≤ 0.5
U2G A43C | 1.07
U2G A43U | 0.996
U2C C24G C33G U53C C55U A70G | ≤ 0.5
U2C G9C A69C | 0.524
U2G A45G | 0.869
U2G A21C C22U C31U C33U C62A | ≤ 0.5
U2C G25A A42U | 0.561
U2C A65C | 0.86
U2C C27A C60G | ≤ 0.5
U2C C24A C66U | 0.61
U2C U13C C61G | ≤ 0.5
U2G C5U C34G C62U | ≤ 0.5
U2C C24U G25C U26A A57G | 0.878
U2C U7A C34U G44C | ≤ 0.5
U2C C29A G63A | ≤ 0.5
U2C G50A U54A G67A | ≤ 0.5
U2G C4A A37U | ≤ 0.5
U2C C27U | 0.881
U2C C27G | 0.748

Variant | yeast fitness
U2G C5A U19A A43G | ≤ 0.5
U2C U8G C49A C55U C66A A69C | ≤ 0.5
U2C C27U A43G | 0.593
U2G C4U C33G A37U U64G | ≤ 0.5
U2C U19A C24U G38A U54C C66A | ≤ 0.5
U2G A36G A69U | 0.56
U2G A43U G67C | 0.668
U2C U26G | 0.997
U2G C11U A45C U53G | 0.583
U2C U35C | 0.829
U2C C11A C22G G41A A43C G51C | ≤ 0.5
U2C C27U A36G | 0.575
U2C C27U A36C | ≤ 0.5
U2C A57U C62U | 0.549
U2G C4U C11G G18C U32C C34U A45U A70U | ≤ 0.5
U2C C11A C34G G51A | ≤ 0.5
U2G C4U C34G | ≤ 0.5
U2C C11G C22G G56A G63A | ≤ 0.5
U2G C4U C60G | 0.54
U2C U3C A21C C24A A65C | ≤ 0.5
U2G A45C C49U C55U | ≤ 0.5
U2C G6A A57U C62U | ≤ 0.5
U2C C27U C46U G48A | 0.636
U2C U26C C55A | 0.732

Variant | yeast fitness
U2G A43G G56A | 0.589
U2C G12A A15G A43U C62G | ≤ 0.5
U2C G44A C46U A69C | 0.784
U2C U13C G38A | 0.596
U2C G67U | 0.81
U2G A20C G38A C46A | ≤ 0.5
U2C C4U C62U | 0.698
U2C G18A C24U | 0.529
U2C U3C G25C C27G | ≤ 0.5
U2C G12A G18C C33U | 0.561
U2G C4U G25A A40C C46U | ≤ 0.5
U2C G12A G18C C33U C55U | ≤ 0.5
U2C C55A A57C G67C G68A | 0.575
U2C U3A A14C C30U A40U C49U | ≤ 0.5
U2G A14C A42C | ≤ 0.5
U2C C4U C46U G50U C55U | ≤ 0.5
U2C C49U | 0.808
U2C C5A C24A | ≤ 0.5
U2C C31G C55G | 0.569
U2G A45U C46G A69C | 0.537
U2C C46A | 0.942
U2C C46U U59C | 0.705
U2C C61G A65U | 0.547
U2C U28A A43C A57C C62A | 0.572

Variant | yeast fitness
U2C G23A C24U A45U C60A | 0.61
U2C C4A G18C G63A | 0.633
U2C C24A | 0.574
U2C C24U | 0.952
U2C U19A | 0.845
U2C C29U C66G G68A | ≤ 0.5
U2C U16A C49U A65C A69C | ≤ 0.5
U2C C34A | 0.77
U2C C4U G25C C29U C66A | ≤ 0.5
U2C U47A A70G | 1.15
U2C C29A C34G A43U G52A | 0.682
U2G A36U C46G C62A A69C | ≤ 0.5
U2G A37C G41A C49U | ≤ 0.5
U2C G44C | 0.846
U2C G44A | 0.86
U2C U32A A65G | ≤ 0.5
U2G C11G C46G G51C U53A | ≤ 0.5
U2C C29A A57C | ≤ 0.5
U2G C4A U16C | ≤ 0.5
U2C G18A G25A C66U | ≤ 0.5
U2C U47A | 0.982
U2G C4U U16A C27G A42U U53C | 0.564
U2C G52C | 0.661
